# Source: PMC2364724 (Drug metabolism and disposition: the biological fate of …, 2007)
# “And” between values parts separate entries of the source, which are not always exact repeats. Equal values may be shown once.
# What was measured:
# [1] = test system: pooled HIM; experiment: Phase I biotransformation of DB289 in pooled HIM; assay type: in vitro ADME, human; settings: for Phase I metabolite detection (HPLC/UV): 10 μM DB289, pooled HIM 0.2 mg/ml, NADPH, up to 120 min
# Procedure, shortened: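 Test compound (10 μM) with pooled HIM (0.2 mg/ml) in 100 mM phosphate pH 7.4, 3.3 mM MgCl2. Equilibrated 5 min at 37°C, then started with 1 mM NADPH. Aliquots taken at 0, 15, 30 and 120 min were quenched in ice-cold acetonitrile and analysed by HPLC/UV. Metabolites were assigned by retention time against synthetic standards. Controls omitted NADPH, microsomal protein or substrate.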
# [2] = test system: pooled HLM (human liver microsomes); settings: M1 formation, 0.02 mg/ml protein, 3 min, ref Wang et al., 2006; cited from earlier work
# [3] = Solubility in the incubation buffer; assay type: physicochemical; settings: highest concentration tested 25 μM
# [4] = six healthy men, p.o. 14C-DB289, single-dose escalation; ref C. Olson, Immtech Pharmaceuticals Inc., personal communication; cited from earlier work
# [5] = test system: HLM; settings: panel of HLM; ref Wang et al., 2006; cited from earlier work
# [6] = test system: human intestinal microsomes (HIM); experiment: Enzyme kinetics of M1 formation; assay type: in vitro ADME; settings: for KMapp(1): 5 min
# [7] = Enzyme kinetics of M1 formation; assay type: in vitro ADME, human; settings: human
# [8] = test system: purified CYP4A11; settings: higher for CYP4A11; ref Powell et al., 1998; cited from earlier work
# [9] = test system: recombinant CYP2J2; settings: ref Hashizume et al. (2002); cited from earlier work
# [10] = test system: P450 enzymes of pooled HIM (M1 formation from DB289); experiment: Chemical inhibition of M1 formation in pooled HIM; assay type: biochemical, human
# [11] = target: T1, recombinant CYP4F2 (Homo sapiens, UniProt P78329); experiment: Effect of α-NF on M1 formation by recombinant CYP4F2; assay type: biochemical; settings: recombinant CYP4F2, 1 μM α-NF, 3 μM DB289, P > 0.05
# T1 sequence (P78329 5-520): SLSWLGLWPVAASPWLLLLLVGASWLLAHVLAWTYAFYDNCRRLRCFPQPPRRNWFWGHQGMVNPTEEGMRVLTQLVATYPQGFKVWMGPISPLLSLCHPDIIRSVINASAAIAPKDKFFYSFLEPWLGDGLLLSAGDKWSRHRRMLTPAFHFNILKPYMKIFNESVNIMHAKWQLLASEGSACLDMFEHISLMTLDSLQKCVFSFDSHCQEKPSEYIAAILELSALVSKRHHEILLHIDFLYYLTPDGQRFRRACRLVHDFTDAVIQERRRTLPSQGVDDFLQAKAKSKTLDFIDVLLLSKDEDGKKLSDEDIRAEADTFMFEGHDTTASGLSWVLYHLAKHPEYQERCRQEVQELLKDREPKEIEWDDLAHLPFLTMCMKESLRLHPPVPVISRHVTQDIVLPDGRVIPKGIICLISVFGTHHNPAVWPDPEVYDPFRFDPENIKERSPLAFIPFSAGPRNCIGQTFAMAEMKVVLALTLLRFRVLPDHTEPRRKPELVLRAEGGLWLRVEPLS
# [12] = test system: pooled HLM; experiment: Effect of α-NF on M1 formation by pooled HLM; assay type: biochemical, human; settings: 1 μM α-NF, 3 μM DB289, P > 0.05
# [13] = target: recombinant CYP3A4 (Homo sapiens, UniProt P08684); experiment: Effect of α-NF on M1 formation by recombinant CYP3A4; assay type: biochemical; settings: recombinant CYP3A4 10 pmol/ml, 1 μM α-NF, 3 μM DB289, 15 min, P < 0.05
# [14] = target: T2, recombinant CYP4F3B (Homo sapiens, UniProt Q08477); experiment: Effect of α-NF on M1 formation by recombinant CYP4F3B; assay type: biochemical; settings: 1 μM α-NF, 3 μM DB289, P > 0.05
# T2 sequence (Q08477 1-520 isoform Q08477-2): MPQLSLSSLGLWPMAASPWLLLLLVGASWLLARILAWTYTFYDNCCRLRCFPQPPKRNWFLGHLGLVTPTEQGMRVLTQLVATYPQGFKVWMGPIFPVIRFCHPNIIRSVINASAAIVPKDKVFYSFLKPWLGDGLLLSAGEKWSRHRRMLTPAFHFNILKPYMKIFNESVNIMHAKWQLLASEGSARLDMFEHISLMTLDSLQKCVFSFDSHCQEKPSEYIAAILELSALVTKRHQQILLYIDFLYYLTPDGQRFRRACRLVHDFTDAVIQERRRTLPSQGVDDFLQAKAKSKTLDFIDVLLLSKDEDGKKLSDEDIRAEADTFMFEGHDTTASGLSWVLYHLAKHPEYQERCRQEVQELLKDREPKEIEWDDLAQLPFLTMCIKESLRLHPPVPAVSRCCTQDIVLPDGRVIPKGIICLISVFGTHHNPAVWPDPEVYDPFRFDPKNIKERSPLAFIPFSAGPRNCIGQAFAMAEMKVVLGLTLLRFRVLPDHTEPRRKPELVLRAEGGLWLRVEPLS
# [15] = target: T3, recombinant CYP2J2 (Homo sapiens, UniProt P51589); experiment: Effect of α-NF on M1 formation by recombinant CYP2J2; assay type: biochemical; settings: recombinant CYP2J2 10 pmol/ml, 1 μM α-NF, 3 μM DB289, P < 0.05
# T3 sequence (P51589 1-502): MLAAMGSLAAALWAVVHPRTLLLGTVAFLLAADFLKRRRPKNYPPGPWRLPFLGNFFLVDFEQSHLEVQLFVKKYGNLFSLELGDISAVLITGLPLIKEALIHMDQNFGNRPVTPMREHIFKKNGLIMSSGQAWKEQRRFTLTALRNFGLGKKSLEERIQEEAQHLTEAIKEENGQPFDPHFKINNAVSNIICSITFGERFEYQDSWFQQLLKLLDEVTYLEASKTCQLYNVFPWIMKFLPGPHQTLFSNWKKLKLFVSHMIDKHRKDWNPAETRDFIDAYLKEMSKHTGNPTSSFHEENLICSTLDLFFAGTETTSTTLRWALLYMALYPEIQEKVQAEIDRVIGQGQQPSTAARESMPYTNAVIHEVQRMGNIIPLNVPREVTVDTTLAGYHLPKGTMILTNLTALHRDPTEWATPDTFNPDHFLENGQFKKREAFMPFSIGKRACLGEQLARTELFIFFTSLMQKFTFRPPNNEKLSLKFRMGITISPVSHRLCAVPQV
# [16] = M1 formation, HIM 3, 0.2 mg/ml protein
# [17] = M1 formation, HIM 7, 0.2 mg/ml protein
# [18] = M1 formation, HIM 30, 0.2 mg/ml protein
# [19] = M1 formation, HIM 31, 0.2 mg/ml protein
# Sequence of recombinant CYP3A4 (P08684 whole entry): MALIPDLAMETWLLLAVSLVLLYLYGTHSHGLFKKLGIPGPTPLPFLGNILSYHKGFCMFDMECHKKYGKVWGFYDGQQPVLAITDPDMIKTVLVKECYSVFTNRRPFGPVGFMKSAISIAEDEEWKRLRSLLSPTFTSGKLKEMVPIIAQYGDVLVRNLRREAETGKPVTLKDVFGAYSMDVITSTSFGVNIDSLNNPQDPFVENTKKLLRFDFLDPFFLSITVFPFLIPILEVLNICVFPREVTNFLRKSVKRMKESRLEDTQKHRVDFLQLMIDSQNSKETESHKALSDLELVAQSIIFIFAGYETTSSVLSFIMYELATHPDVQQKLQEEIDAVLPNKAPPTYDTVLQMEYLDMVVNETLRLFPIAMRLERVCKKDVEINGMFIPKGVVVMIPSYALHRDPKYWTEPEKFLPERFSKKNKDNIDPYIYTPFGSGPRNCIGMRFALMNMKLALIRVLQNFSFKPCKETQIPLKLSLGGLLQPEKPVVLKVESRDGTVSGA
compound,measurement,setting,value
"N=C(N)c1ccc(-c2ccc(-c3ccc(C(=N)N)cc3)o2)cc1 [DB75, 2,5-bis(4-amidinophenyl) furan]",Phase I metabolite detection (HPLC/UV),[1],not detected
"CONC(=N)c1ccc(-c2ccc(-c3ccc(C(=N)NOC)cc3)o2)cc1 [DB289, 2,5-bis(4-amidinophenyl)furan-bis-O-methylamidoxime]",KMapp(1),[2],0.5 µM
same,solubility in the incubation buffer,[3],limited
same,coefficient of variation for Cmax,[4],approximately 50%
same,coefficient of variation for area under the curve,[4],approximately 50%
same,coefficient of variation for terminal half-life,[4],approximately 50%
same,variation in M1 formation rates,[5],4 fold and ~ 4 fold
same,total intrinsic clearance of M1 formation by HIM relative to pooled HLM,[6]; HIM versus pooled HLM,at most 10%
same,Vmax(1),"[6]; M1 formation, HIM 1, 0.2 mg/ml protein",0.12 nmol/min/mg protein
same,KMapp(1),"[6]; M1 formation, HIM 1, 0.2 mg/ml protein, biphasic",0.8 µM
same,Vmax(1),"[6]; M1 formation, HIM 2, 0.1 mg/ml protein",0.42 nmol/min/mg protein
same,KMapp(1),"[6]; M1 formation, HIM 2, 0.1 mg/ml protein, biphasic",0.7 µM
same,Vmax(1),[6]; [16],0.24 nmol/min/mg protein
same,KMapp(1),[6]; [16],1.3 µM
same,Vmax(1),[6]; [17],0.89 nmol/min/mg protein
same,KMapp(1),[6]; [17],1.3 µM
same,KMapp(1),"[6]; M1 formation, HIM 12, 0.2 mg/ml protein",2.3 µM
same,KMapp(1),"[6]; M1 formation, HIM 23A, 0.2 mg/ml protein, biphasic",2.4 µM
same,Vmax(1),[6]; [18],0.19 nmol/min/mg protein
same,KMapp(1),[6]; [18],0.6 µM
same,Vmax(1),[6]; [19],0.02 nmol/min/mg protein
same,KMapp(1),[6]; [19],1.4 µM
same,Vmax(1),"[6]; M1 formation, HIM 32, 0.1 mg/ml protein",0.44 nmol/min/mg protein
same,KMapp(1),"[6]; M1 formation, HIM 32, 0.1 mg/ml protein, 37°C",0.6 µM
same,"KMapp(1), average","[6]; M1 formation, nine individual HIM",1.3 µM
same,Vmax(1),"[6]; M1 formation, pooled HIM, 0.2 mg/ml protein",0.19 nmol/min/mg protein
same,KMapp(1),"[6]; M1 formation, pooled HIM, 0.2 mg/ml protein, biphasic",0.7 µM
same,microsomal CLint,"[7]; human intestinal microsomes (individual HIM 32), pH 7.4, CL′int(1), M1 formation, HIM 32, Vmax(1)/KMapp(1)",730 µL/min/mg
same,microsomal CLint,"[7]; human intestinal microsomes (pooled and nine individual HIM), pH 7.4, total intrinsic clearance [CL′int(1) + CL′int(2)] of M1 formation, range, HIM",10 to 730 µL/min/mg
CON=C(N)c1ccc(-c2ccc(-c3ccc(C(N)=NO)cc3)o2)cc1 [M1],Phase I metabolite detection (HPLC/UV),[1],identified
same,fraction of M1 further metabolized,"[1]; within the first 15 min of incubation, 10 μM DB289, pooled HIM",Less than 10%
NC(=NO)c1ccc(-c2ccc(-c3ccc(C(N)=NO)cc3)o2)cc1 [M2],Phase I metabolite detection (HPLC/UV),[1],identified
CON=C(N)c1ccc(-c2ccc(-c3ccc(C(=N)N)cc3)o2)cc1 [M3],Phase I metabolite detection (HPLC/UV),[1],identified
N=C(N)c1ccc(-c2ccc(-c3ccc(C(N)=NO)cc3)o2)cc1 [M4],Phase I metabolite detection (HPLC/UV),[1],not detected
CCCCC/C=C\C/C=C\C/C=C\C/C=C\CCCC(=O)O [arachidonic acid],"Km of 20-HETE formation, CYP4A11 relative to CYP4F2",[8],10 fold
CC(C)(C)c1ccc(C(=O)CCCN2CCC(OC(c3ccccc3)c3ccccc3)CC2)cc1 [ebastine],Km,[9],1300 nM
CCCCCCCCCCCC(=O)O [lauric acid],inhibition of M1 formation,"[10]; pooled HIM 0.2 mg/ml, 3 μM DB289, 5 min, inhibitor concentration as in Fig. 2A",lack of inhibition
"O=c1cc(-c2ccccc2)oc2c1ccc1ccccc12 [α-NF, α-naphthoflavone]",effect on M1 formation,[11],not significant
same,activation of M1 formation,"[10]; different lot of pooled HIM, 1 μM α-NF, 3 μM DB289, P < 0.05",34%
same,activation of M1 formation,"[10]; pooled HIM, 3 μM DB289 (Fig. 2A)",43%
same,effect on M1 formation,[12],not significant
same,activation of M1 formation,[13],120%
same,effect on M1 formation,[14],not significant
same,activation of M1 formation,[15],55%
